# ChEMBL document CHEMBL1122117, “Pyridazinones. 1. Synthesis and antisecretory and antiulcer activities of thio amide derivatives” (1982)
# Experiments:
# [1] = system: Rattus norvegicus; assay: Antiulcer activity in male Donry rat for 50% inhibition of aspirin induced gastric lesions after intraduodenal administration.; assay type: functional; conditions: Stomach
# Method in brief: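 Aspirin ulcer model. Male Donryu rats of 200–220 g were food-deprived 24 h, ten per group, pylorus-ligated, then dosed intraduodenally. Ten min later they received oral aspirin 100 mg/kg in 1% carboxymethylcellulose. At 7 h the summed lengths of glandular lesions gave the ulcer index (mm). ED50 by Litchfield–Wilcoxon.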
# [2] = system: Rattus norvegicus; assay: Antiulcer activity in male Wistar rats for 50% inhibition of stress induced gastric lesions after peroral administration.; assay type: functional; conditions: Stomach, po
# Method in brief: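 Stress ulcer model. Male Wistar rats of 200–220 g, ten per group, were dosed orally, then immobilized in a stress cage and immersed in a water bath. The stomach was removed 7 h later and summed lesion lengths gave the ulcer index (mm). ED50 by Litchfield–Wilcoxon.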
# [3] = system: Rattus norvegicus; assay: Effective dose required for gastric antisecretory activity in the pylorus-ligated rat after intraduodenal administration.; assay type: functional; conditions: Stomach
# Method in brief: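 Pylorus ligated under ether in fasted rats, six per group. Test agents were given intraduodenally at several dose levels in 1% carboxymethylcellulose, with a vehicle control group. After 7 h the gastric juice volume was measured and titrated with 0.1 N NaOH to pH 3.0 for free acid, as hourly output per rat. ED50 was calculated.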
# [4] = system: Rattus norvegicus; assay: Antiulcer activity as dose required to inhibit 50% gastric juice secretions in male Wistar rats after intraduodenally administration.; assay type: functional; conditions: intraduodenal
# [5] = system: Rattus norvegicus; assay: Inhibition of gastric antisecretory activity in the pylorus-ligated rat at a dose of 100 mg/kg administered intraduodenally; assay type: functional; conditions: Stomach, route intraduodenal
# Method in brief: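 Shay pylorus-ligated rats, fasted, six per group, ligated under ether. A single intraduodenal dose of 100 mg/kg was given in 1% carboxymethylcellulose, against a vehicle control. The stomach was removed 7 h later, juice volume measured, and free acid titrated with 0.1 N NaOH to pH 3.0 as hourly output. Results are given as percent inhibition versus control.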
# [6] = system: Rattus norvegicus; assay: Percent inhibition of gastric antisecretory activity in the pylorus-ligated rat at a dose of 100 mg/kg administered intraduodenally; assay type: functional; conditions: Stomach, route intraduodenal
# Method in brief: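 Fasted rats in groups of six, pylorus ligated under ether anaesthesia (Shay method); compound in 1% carboxymethylcellulose, or vehicle alone, given intraduodenally at 100 mg/kg. Stomach removed 7 h after abdominal closure. Gastric juice volume measured, and free acid titrated with 0.1 N NaOH to pH 3.0. Hourly free-acid output per rat expressed as percent inhibition versus vehicle controls.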
# [7] = species: Rattus norvegicus; assay: animal or person; conditions: Stomach, intraduodenal
# [8] = species: Rattus norvegicus; assay: animal or person; conditions: Stomach, intraduodenal; remark: listed apart in the source
SMILES,ED50 [3],inhibition in vivo at 100 mg/kg [5],other results
Cc1cc(-c2ccccc2)nn(CCC(=N)S)c1=O,66.7 mg/kg,60.2%,ED50 [1]: 73.1 mg/kg; ED50 [2]: > 50 mg/kg; ED50 [4]: 32 mg/kg
O=c1ccc(-c2ccccc2)nn1CC/C(S)=N/CO,–,–,inhibition in vivo at 100 mg/kg [6]: 5.1%
Cc1cc(=O)n(CCC(=N)S)nc1-c1ccccc1,> 100 mg/kg,32%,–
Cc1ccc(=O)n(CCCCC(=N)S)n1,> 100 mg/kg,29.5%,–
Cc1ccc(-c2ccc(=O)n(CCC(=N)S)n2)cc1,–,18.2%,–
CC(Cn1nc(-c2ccccc2)ccc1=O)C(=N)S (stereo not drawn),28.1 mg/kg,86.4%,ED50 [1]: 35 mg/kg; ED50 [2]: 36.1 mg/kg; ED50 [4]: 18.2 mg/kg
N=C(S)CCCCCN1N=C(c2ccccc2)CCC1=O,100 mg/kg,48.5%,–
NC(=O)CCn1nc(-c2ccccc2)ccc1=O,–,-2.8%,–
CC/N=C(\S)CCn1nc(-c2ccccc2)ccc1=O,100 mg/kg,50.3%,–
N=C(S)CCCCCCN1N=C(c2ccccc2)CCC1=O,58.8 mg/kg,68.3%,ED50 [1]: 72.3 mg/kg; ED50 [2]: 23 mg/kg; ED50 [4]: 24.8 mg/kg
Cc1ccc(=O)n(C(C)CC(=N)S)n1 (stereo not drawn),> 100 mg/kg,32.5%,–
CC(CN1N=C(c2ccccc2)CCC1=O)C(=N)S (stereo not drawn),–,28.2%,–
N=C(S)CCN1N=C(c2ccccc2)CCC1=O,> 100 mg/kg,38.2%,–
N=C(S)CCN1N=C(c2cccs2)CCC1=O,77.3 mg/kg,58.5%,–
CC1=NN(CC(C)C(=N)S)C(=O)CC1 (stereo not drawn),–,15.6%,–
N=C(S)CCn1nc(-c2ccccc2)ccc1=S,73.4 mg/kg,62.3%,–
N=C(S)CCCCN1N=C(c2ccccc2)CCC1=O,100 mg/kg,50.2%,–
N=C(S)CCn1nc(-c2ccccc2)c2ccccc2c1=O,66.5 mg/kg,73.3%,–
N=C(S)CCn1ncccc1=O,> 100 mg/kg,28.8%,–
CC(CC(=N)S)n1ncccc1=O (stereo not drawn),> 100 mg/kg,38.8%,–
N=C(S)CCCCCn1nc(-c2ccccc2)ccc1=O,23.3 mg/kg,91.4%,ED50 [1]: 18.2 mg/kg; ED50 [2]: 10.2 mg/kg; ED50 [4]: 9.2 mg/kg
N=C(S)CCn1nc2c(cc1=O)CCc1ccccc1-2,–,1.6%,–
N=C(S)CCn1nc(-c2ccccc2)ccc1=O,87.3 mg/kg,53.7%,ED50 [1]: 53.5 mg/kg; ED50 [2]: 34.5 mg/kg; ED50 [4]: 23.2 mg/kg

SMILES,ED50 [3],inhibition in vivo at 100 mg/kg [5],other results
O=C(O)CCn1nc(-c2ccccc2)ccc1=O,–,26.1%,–
Cc1ccc(=O)n(CCC#N)n1,–,-0.2%,–
COc1ccc2cc(-c3ccc(=O)n(CCC(=N)S)n3)ccc2c1,100 mg/kg,48.9%,–
CN(C)C(=S)CCCCCn1nc(-c2ccccc2)ccc1=O,100 mg/kg,58.2%,–
N=C(S)CCn1[nH]c(=O)ccc1=O,–,-13.4%,–
C/N=C(\S)C(C)Cn1ncccc1=O (stereo not drawn),100 mg/kg,50.2%,ED50 [1]: 68.5 mg/kg; ED50 [2]: > 50 mg/kg; ED50 [4]: 40 mg/kg
CC1=NN(C(C)CC(=N)S)C(=O)CC1 (stereo not drawn),–,17.4%,–
N=C(S)CCn1ncccc1=S,100 mg/kg,50%,–
N=C(S)CCCN1N=C(c2ccccc2)CCC1=O,100 mg/kg,50.3%,–
Cc1ccc(=O)n(CC(=N)S)n1,> 100 mg/kg,31.5%,–
N=C(S)CCCn1nc(-c2ccccc2)ccc1=O,31.9 mg/kg,75.6%,ED50 [1]: 38 mg/kg; ED50 [2]: 10.5 mg/kg; ED50 [4]: 15.5 mg/kg
Cc1ccc(=S)n(CCC(=N)S)n1,100 mg/kg,48.5%,–
N=C(S)Cn1nc(-c2ccccc2)ccc1=O,–,5.5%,–
N=C(S)CCn1nc(-c2ccc(Cl)c(Cl)c2)ccc1=O,78.1 mg/kg,55.8%,–
N=C(S)CCn1nc(-c2ccc(Cl)cc2)ccc1=O,> 100 mg/kg,42.5%,–
CNC(=O)CCn1nc(-c2ccccc2)ccc1=O,–,3.5%,–
CC(CC(=N)S)N1N=C(c2ccccc2)CCC1=O (stereo not drawn),–,9.2%,–
CC(Cn1ncccc1=S)C(=N)S (stereo not drawn),–,-1%,–
C/N=C(\S)CC(C)n1ncccc1=O (stereo not drawn),> 100 mg/kg,42.7%,–
N=C(S)CCCCCCn1nc(-c2ccccc2)ccc1=O,> 100 mg/kg,33.9%,–
C/N=C(/S)CCCCCn1nc(-c2ccccc2)ccc1=O,25.2 mg/kg,92.3%,ED50 [1]: 45.5 mg/kg; ED50 [2]: 18.3 mg/kg; ED50 [4]: 15 mg/kg
Cc1ccc(=O)n(CCCC(=N)S)n1,> 100 mg/kg,36.3%,–
N#CCCn1nc(-c2ccccc2)ccc1=O,–,10.1%,–

SMILES,ED50 [3],inhibition in vivo at 100 mg/kg [5],other results
Cc1ccc(=O)n(CCCCCCC(=N)S)n1,> 100 mg/kg,29.5%,–
CC1=NN(CCC(=N)S)C(=O)CC1,> 100 mg/kg,34.8%,–
N=C(S)CCN1N=C(c2ccc(Cl)c(Cl)c2)CCC1=O,> 100 mg/kg,47.2%,–
O=c1ccc(-c2ccccc2)nn1CCC(=S)N1CCCC1,> 100 mg/kg,38.2%,–
CC(Cn1ncccc1=O)C(=N)S (stereo not drawn),> 100 mg/kg,40.3%,–
N=C(S)CCN1N=C(c2ccc(Cl)cc2)CCC1=O,> 100 mg/kg,43.1%,–
Cc1ccc(=O)n(CCC(N)=O)n1,–,-2.9%,–
Cc1ccc(=O)n(CCC(=N)S)n1,43.2 mg/kg,73.9%,ED50 [1]: > 100 mg/kg; ED50 [2]: > 50 mg/kg; ED50 [4]: 51.3 mg/kg
N=C(S)CCCCn1nc(-c2ccccc2)ccc1=O,> 100 mg/kg,33.8%,–
Cc1ccc(=O)n(CCCCCC(=N)S)n1,> 100 mg/kg,36.6%,–
C/N=C(\S)CCn1ncccc1=O,> 100 mg/kg,30.7%,–
CCOC(=O)CCn1nc(-c2ccccc2)ccc1=O,–,6.3%,–
COc1ccc(-c2ccc(=O)n(CCC(=N)S)n2)cc1,> 100 mg/kg,20.7%,–
N=C(S)CCn1ncc2ccccc2c1=O,90.1 mg/kg,58.3%,–
CC(CC(=N)S)n1nc(-c2ccccc2)ccc1=O (stereo not drawn),–,15.5%,–
Cc1ccc(=O)n(CC(C)C(=N)S)n1 (stereo not drawn),> 100 mg/kg,30.2%,–
CN(C)C(=S)CCn1nc(-c2ccccc2)ccc1=O,–,46%,–
N=C(S)CCn1nc(-c2cccs2)ccc1=O,100 mg/kg,50.2%,–
O=c1cccnn1CCC(=S)N1CCCC1,> 100 mg/kg,29.7%,–
C/N=C(\S)CCn1nc(-c2ccccc2)ccc1=O,58.5 mg/kg,68.2%,ED50 [1]: 66.3 mg/kg; ED50 [2]: 28.3 mg/kg; ED50 [4]: 50.1 mg/kg
CN1[C@@H]2CC[C@H]1C[C@@H](OC(=O)C(CO)c1ccccc1)C2.O=S(=O)(O)O (stereo partly drawn) [ATROPINE SULFATE],–,–,ED50 [1]: 4.5 mg/kg; ED50 [7]: 1.1 mg/kg; ED50 [8]: 0.9 mg/kg
CN/C(=N\CCSCc1nc[nH]c1C)NC#N [CIMETIDINE],–,–,ED50 [7]: > 100 mg/kg; ED50 [2]: 43.2 mg/kg
